# MEKK2wt PB1 HTS: raises or lowers MEK5 binding to wildtype human MEKK2 PB1 domain. binding response (% of control), % at 10 µM. 290,000 compounds, 1.1% hits. Q9Y2U5. AID 1531. bead flow cytometry, Alexa488-MEK5 binding to MEKK2 WT; actives lie on both sides; in the data active = binding response below about 67% or above about 130%
# MEKK3 PB1 HTS: modulators (inhibitors or enhancers) of MEK5 binding to human MEKK3 PB1 domain | bead-based flow cytometry, Alexa488-MEK5 binding to MEKK3; actives lie on both sides; 0 = blocked by unlabeled MEK5, 100 = vehicle | 290,000 compounds, 1.4% hits | binding response (% of control), % at 10 µM;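 active = binding response more than 3 SD above or below the average of its plate-row segment, actives on both sides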;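 also: Alexa488 bead fluorescence after subtracting the streptavidin-only scavenger bead signal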
# Apaf-1 inh: human Apaf-1 inhibition; O14727; reconstituted apoptosome caspase-3 activity, DEVD-Rh110 fluorescence; inhibition, % at 20 µM; 330,000 compounds, 0.71% hits; AID 489030; active = inhibition of at least 40% at 20 µM;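 also: plate controls were DMSO wells for no effect and DEVD-CHO caspase inhibitor wells for full effect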
#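 System: reconstituted apoptosome with Apaf-1, cytochrome c, caspase-9, procaspase-3, dATP; Signal: Rh110 fluorescence intensity; Schedule: 30 min compound preincubation, 50 min activation, room temperature; Reagent: cytochrome c trigger plus (Z-DEVD)2-Rh110 caspase-3 substrate.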
# UBC13 polyUb: inhibitors of human UBC13 polyubiquitin chain formation. 330,000 compounds, 0.47% hits. AID 485273. inhibition, % at 20 µM. P61088. TR-FRET; in the data active = inhibition above about 45%, passing the limit was not always enough
# Target sequence (P61088 whole entry, looked up): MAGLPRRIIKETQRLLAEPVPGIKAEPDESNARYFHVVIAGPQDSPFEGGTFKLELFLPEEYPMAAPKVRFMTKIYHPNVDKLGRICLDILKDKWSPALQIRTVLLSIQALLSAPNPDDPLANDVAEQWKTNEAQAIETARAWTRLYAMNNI
# MEKK2 mut-MEK5: signal of MEK5 binding to mutant human MEKK2 PB1 domain. bead flow cytometry, Alexa488-MEK5 binding to MEKK2 mutant. percent response, % at 10 µM. 290,000 compounds, 0.35% hits. AID 1530; in the data active = percent response above about 24%, passing the limit was not always enough
# Active calls of the source: *; . = no result given; [ ] = dose if it differs, or a comment. An excerpt weighted towards active compounds, which were near 2.9% of everything screened.
SMILES,MEKK2wt PB1 HTS,MEKK3 PB1 HTS,Apaf-1 inh,UBC13 polyUb,MEKK2 mut-MEK5
COC(=O)c1ccccc1S(=O)(=O)N1CCC(C(=O)OC(C)C(=O)Nc2ccc(NC(C)=O)cc2)CC1 (stereo not given),108.0,101.0,-5.5,4.7,2.0
COc1ccc(C(=O)Nc2ccnn2C2CCN(C(=O)c3cc(C)on3)CC2)cc1,106.0,101.0,2.1,-1.2,5.0
Cn1c(CCc2ccccc2)n[nH]c1=S,95.0,95.0,-12.1,-7.3,-7.0
C=C(C)CC(NCCc1ccccc1)c1ccco1 (stereo not given),164.0*,98.0,.,.,-15.0
CCN1CCN(C(=O)CCc2nnc3ccc(N4CCN(c5cccc(OC)c5)CC4)nn23)CC1,103.0,101.0,17.7,-10.6,1.0
CC1(C)CC2CC(C)(CN2C(=O)COC(=O)c2cncc(Br)c2)C1 (stereo not given),.,.,-1.9,2.4,.
CC(=O)OC1=C(O)C(=O)c2ccccc2C1=O,100.0,101.0,59.0*,-120.4,1.0
Cc1cc(C(F)(F)F)c(C#N)c(SCC(=O)Nc2nc3ccccc3s2)n1,57.0*,117.0,3.9,4.5,45.0
Cc1ccc(C(=O)c2c3ccc(N)cc3nn2CCC(N)=O)cc1,93.0,97.0,82.0*,-86.7,1.0
CCOc1ccccc1NC(=O)Cn1c(=O)n(-c2ccccc2)c(=O)c2oc3ccccc3c21,5.0*,96.0,0.5,-7.5,10.0
Cc1cc(-c2ccc(C(C)C)c(S(=O)(=O)Nc3cc(C)on3)c2)on1,98.0,101.0,3.2,-8.0,-4.0
CCCn1nc(C(=O)Nc2nnc(CC)s2)c2ccccc2c1=O,-5.0*,98.0,-9.7,0.3,7.0
O=C(Nc1ccc(S(=O)(=O)N2CCCC2)cc1)c1ccc(Br)o1,96.0,97.0,11.0,5.7,1.0
c1ccc([C@H]2CNCCN2CCc2cccc3ccccc23)cc1,.,.,55.0*,44.2,.
COc1ccc(CCN(C)C(=O)CCc2nnc(-c3ccccc3)o2)cc1OC,7.0*,94.0,7.2,-1.2,-12.0
Cn1c(SCC(=O)NNC(=O)c2ccc(Br)cc2)nnc1-c1cccnc1,109.0,110.0,-5.4,5.9,7.0
C(=N\Nc1nc2ccccc2[nH]1)/c1ccncc1,98.0,109.0,4.1,-13.0,-1.0
NNC(=O)c1ccc(Cn2cccn2)o1,95.0,97.0,-11.0,-6.3,1.0
Cc1ccc2c(c1)C(=O)C(=O)N2CC(=O)Nc1ccccc1NC(=O)c1ccccn1,98.0,98.0,-4.4,-25.7,3.0
Cc1cc(=O)oc2cc(OCC(=O)NCCN3CCOCC3)c(Cl)cc12,95.0,96.0,1.7,-4.9,0.0
COCCCn1c(O)c(/C=C2\N=C(C#N)C(=Nc3ccc(C)cc3)O2)sc1=S,33.0*[inhibitor],83.0,4.1,-2.0,-23.0
Cc1ccc(N=Cc2cccc(O)c2O)c(C)c1,99.0,103.0,93.3*,-5.5,-6.0
COCCNCC(=O)N1c2ccccc2Sc2ccccc21,109.0,104.0,2.6,10.3,12.0
O=C(c1cccs1)[C@@H]1[C@@H]2C(=O)N(Cc3ccc4c(c3)OCO4)C(=O)[C@@H]2C2c3ccccc3C=CN21 (stereo not given in full),.,.,81.9*,-11.4,.
O=C(OCc1ccccc1F)c1cnc(Cl)c(Cl)c1,-10.0*[inhibitor],0.0*[inhibitor],11.2,-1.4,-26.0
SMILES,MEKK2wt PB1 HTS,MEKK3 PB1 HTS,Apaf-1 inh,UBC13 polyUb,MEKK2 mut-MEK5
C=CCNC1=C(Cl)C(=O)c2ccccc2C1=O,69.0,71.0,39.7,-305.3,-2.0
C#CCOCCOCCOCCNc1nc(N2CCN(C(=O)Cn3cc(CC(C)O)nn3)CC2)nc(N2CCN(C(=O)[C@H](CCCCN)n3cc(CCC(=O)O)nn3)CC2)n1 (stereo not given in full),96.0,108.0,4.9,-2.9,3.0
C/C(CC(=O)N1CCN(C=O)CC1)=N\NC(=O)c1cccc([N+](=O)[O-])c1,15.0*,108.0,-22.7,5.6,5.0
Nc1cc(N)c(OCC(F)(F)F)cc1OCC(F)(F)F,94.0,90.0,83.9*,-74.0,-13.0
OCCNCc1ccc(-c2ccccc2)cc1,102.0,100.0,7.1,3.4,3.0
C=CC[C@H](CC(=O)NCCO)C(=O)NC[C@@H](OC(=O)[C@H](CC=C)CC(=O)OC(C)(C)C)c1ccccc1,.,.,11.8,3.7,.
CC1(c2ccc3c(c2)OCCO3)NC(=O)N(CC(=O)Nc2ccccc2)C1=O (stereo not given),.,.,-7.7,7.4,.
CCOc1ccc(CCNC(=O)COC(=O)c2c(C)nn(-c3ccccc3)c2C)cc1OCC,97.0,100.0,2.4,-3.1,-1.0
COc1cccc(C(=O)C2CCCN(C/C=C/c3ccccc3OC)C2)c1 (stereo not given),98.0,105.0,12.2,-4.6,-7.0
NC(=S)NNc1cccc2cccnc12,64.0,68.0,76.3*,-19.8,-12.0
CC(C)n1cc(CN2CCCC(C(=O)Nc3cccc(-c4cc5ccccc5[nH]4)c3)C2)cn1 (stereo not given),180.0*,104.0,29.3,32.4,22.0
Cc1oc(-c2cccc(Cl)c2)nc1CN1CCC(C(=O)NCCCN2CC(C)CC(C)C2)CC1 (stereo not given),139.0*,101.0,8.2,23.1,18.0
OCCCNCc1ccc(N(c2ccccc2)c2ccccc2)cc1,141.0*,105.0,15.1,13.3,33.0*
CCOCCCNC(=O)CN1CCN(c2ccc(F)cc2)CC1,91.0,89.0,-18.3,7.8,-3.0
Cc1cccc(CN2C(=O)c3ccccc3S(=O)(=O)c3ccc(C(=O)NCCCN4CCCC4)cc32)c1,141.0*,106.0,21.2,14.5,15.0
CCOC(=O)C(C)Sc1nc(=O)n2ccccc2n1 (stereo not given),98.0,103.0,-8.2,1.3,-6.0
Clc1nc2ccccc2cc1/C=N/Nc1nc2ccccc2[nH]1,115.0,156.0*,9.5,-48.7,0.0
COc1ccc(S(=O)(=O)NNC(=O)C23CC4CC(CC(C4)C2)C3)cc1[N+](=O)[O-],.,.,12.0,-1.1,.
COc1ccc(CC(=O)Nc2ccc(N3CCCC3)c(C)c2)cc1,33.0*[inhibitor],98.0,15.2,-1.8,-4.0
COCCN(CC(=O)Nc1ccccc1C(F)(F)F)C(=O)c1ccc(-n2cccn2)cc1,.,.,-6.2,5.7,.
COc1ccc2nc(SCCC(=O)O)cc(C)c2c1,88.0,83.0,-7.8,8.0,-18.0
Cc1csc(-c2cnn(-c3ccccc3)c2NC(=O)c2cccc(F)c2)n1,101.0,104.0,3.3,-0.1,-1.0
O=C(NCC(c1ccco1)N1CCc2ccccc2C1)C(=O)Nc1ccc(F)cc1F (stereo not given),.,.,13.8,3.6,.
COc1ccc2c3c(cccc13)N(C)N=C2C,.,.,72.8*,-51.5,.
COC(=O)c1c(C(=O)OC)c2cccc3cc(-c4ccccc4)c4ccc1c4n32,105.0,102.0,65.3*,-111.7,5.0

# High-throughput results (PubChem BioAssay)
